Data as given in ChEMBL document CHEMBL4616671, “Identification of N-Phenyl-7H-pyrrolo[2,3-d]pyrimidin-4-amine Derivatives as Novel, Potent, and Selective NF-κB Inducing Kinase (NIK) Inhibitors for the Treatment of Psoriasis” (J Med Chem, 2020).
pIC50: −log10 of the molar value. Active and inactive are the calls of the source. The rule behind the calls is not given here.

Key:
[1] = Intrinsic clearance in human liver microsomes assessed per mg of protein incubated for 10 mins followed by potassium phosphate buffer addition and measured after 5 to 60 mins by LC-MS/MS analysis; type: ADME, Microsome; conditions: read-out: CLH
Procedure, shortened: (§1)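 Rat, dog, monkey or human liver microsomes pre-incubated with compound at 37 °C for 10 min; reaction started after pre-warming and stopped at 5, 15, 30, 60 min with chilled quench containing tolbutamide and labetalol. No-cofactor control in 100 mM potassium phosphate for 60 min. LC-MS/MS analysis; first-order fit: k = −slope, T1/2 = 0.693/k, CLint = k/microsomal protein concentration.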

T-cell [2] = experiment: Growth inhibition of mouse T cells at 10 uM after 48 hrs by CCK8 assay; type: cell-based
Procedure, shortened: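 Unstimulated mouse splenic T cells exposed to compound at 10 µM. Growth read by CCK-8 absorbance; […]. Mean ± SD, three independent experiments.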

[3] = Elimination half life in rat liver microsomes incubated for 10 mins followed by potassium phosphate buffer addition and measured after 5 to 60 mins by LC-MS/MS analysis; type: ADME, Microsome; conditions: read-out: beta t1/2; procedure, shortened: as §1
[4] = biological target: Mitogen-activated protein kinase kinase kinase 14 (Homo sapiens, UniProt Q99558); experiment: Inhibition of human NIK using myelin basic protein as substrate in presence of [gamma33P]ATP by hotspot assay
Mus musculus [5] = experiment: Suppression of IMQ-induced psoriasis in ig dosed C57 mouse assessed as reduction in serum TNFalpha level administered once daily starting from day 3 post IMQ-challenge and measured 2 days post-last dose of IMQ by ELISA; type: functional, organism-based
Procedure, shortened: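 Psoriasis-like dermatitis induced by 5% imiquimod cream on back skin of C57 mice, q.d. for seven days. Oral (i.g.) dosing q.d. at 60 or 120 mg/kg from day 3 to study end, n = 6 per group. At end, blood held at 4 °C for 12 h, then centrifuged. Serum TNFα measured by ELISA. Mean ± SEM.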

[6] = Elimination half life in dog liver microsomes incubated for 10 mins followed by potassium phosphate buffer addition and measured after 5 to 60 mins by LC-MS/MS analysis; type: ADME, Canis lupus familiaris, Microsome; conditions: read-out: beta t1/2; procedure, shortened: as §1
[7] = Intrinsic hepatic clearance in human; type: ADME
Procedure, shortened: (§2)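 Scaled from microsomal intrinsic clearance: CLint,in vitro × microsomal protein per g liver × liver weight per kg body weight.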

[8] = Intrinsic hepatic clearance in dog; type: ADME, Canis lupus familiaris; conditions: in vivo; procedure, shortened: as §2
Mus musculus [9] = experiment: Protection against IMQ-induced dermatitis in C57 mouse model of psoriasis assessed as reduction in roughness at 60 to 120 mg/kg, ig administered once daily starting from day 3 post IMQ-challenge and measured 2 days post-last dose of IMQ; type: functional, organism-based
Procedure, shortened: (§3)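 C57 mice given 5% imiquimod cream on the back once daily for 7 days; intragastric dosing 60 or 120 mg/kg once daily from day 3 to end, n = 6 per group. Dorsal skin phenotype assessed by imaging.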

[10] = Elimination half life in monkey liver microsomes incubated for 10 mins followed by potassium phosphate buffer addition and measured after 5 to 60 mins by LC-MS/MS analysis; type: ADME, Macaca mulatta, Microsome; conditions: rhesus monkey, read-out: beta t1/2; procedure, shortened: as §1
J774 = experiment: Antiinflammatory activity in mouse J774 cells assessed as reduction in LPS-induced CCL3 mRNA level by SYBR green dye-based quantitative PCR analysis; type: functional, cell-based
Procedure, shortened: (§4)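 LPS-stimulated J774 macrophages; mRNA quantified by qPCR using 4 µL cDNA plus 16 µL master mix per reaction. Mean ± SD of three biological replicates; significance by two-tailed Student's t-test against the model group.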

[11] = biological target: Mitogen-activated protein kinase kinase kinase 14 (Mus musculus) (UniProt Q9WUL6); experiment: Inhibition of NIK in mouse J774 cells assessed as reduction in LPS-induced TNFalpha mRNA level by SYBR green dye-based quantitative PCR analysis; type: cell-based; procedure, shortened: as §4
Mus musculus [12] = experiment: (§5) Suppression of epidermal and dermal cell proliferation in C57 mouse model of IMQ-induced psoriasis assessed as reduction in Ki67 expression in back skin psoriatic lesions at 60 mg/kg, ig administered starting from day 3 post IMQ-challenge and measured 2 days post-last dose of IMQ by immunohistochemical analysis relative to control; type: functional; conditions: C57, topical
Procedure, shortened: (§6)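 C57 mice given 5% imiquimod cream on back skin q.d. for seven days. Gavage q.d. at 60 or 120 mg/kg from day 3, n = 6 per group. Back-skin frozen sections (6 µm) stained for Ki67 by IHC. % Ki67+ of total cells quantified and normalized to IMQ-only model group. Two-tailed t-test, mean ± SD.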

T-cell [13] = experiment: Antiinflammatory activity in mouse T cells assessed as inhibition of conA-induced induced T cell proliferation at 0.4 uM incubated for 48 hrs by CCK8 assay relative to control; type: functional
[14] = biological target: Mitogen-activated protein kinase kinase kinase 14 (Mus musculus) (UniProt Q9WUL6); experiment: In vivo inhibition of NIK in C57 mouse model of IMQ-induced psoriasis assessed as reduction in NF-kappaB signalling in back skin by measuring decrease in mRNA IL-12 level at 60 to 120 mg/kg, po administered starting from day 3 post IMQ-challenge and measured 2 days post-last dose of IMQ by qPCR analysis; type: functional, organism-based
Procedure, shortened: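 C57 mice had 5% imiquimod cream applied to the back skin once daily for seven consecutive days. Oral gavage dosing at 60 or 120 mg/kg once daily started on day 3 and continued to the end, with n = 6 per group alongside normal and IMQ-only model groups. Back-skin mRNA was quantified by qPCR.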

Mus musculus [15] = experiment: Suppression of IMQ-induced psoriasis in C57 mouse assessed as reduction in spleen index at 120 mg/kg, ig administered once daily starting from day 3 post IMQ-challenge and measured 2 days post-last dose of IMQ; type: functional, organism-based
Procedure, shortened: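 IMQ-induced C57 mice (5% cream daily 7 days; i.g. daily from day 3 at the stated dose, n = 6). Spleen weighed per mouse at end of study.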

Mus musculus [16] = experiment: Protection against IMQ-induced dermatitis in C57 mouse model of psoriasis assessed as reduction in dermal scales at 120 mg/kg, ig administered once daily starting from day 3 post IMQ-challenge and measured 2 days post-last dose of IMQ; type: functional, organism-based; procedure, shortened: as §3
[17] = AUC (0 to infinity) in Sprague-Dawley rat at 1 mg/kg, iv administered as single bolus dose by LC-MS/MS analysis; type: ADME, organism-based; set-up: dose 1 mg/kg, time infinity, route intravenous; conditions: in vivo
Procedure, shortened: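 Single IV bolus in SD rats, 3 per group, in DMSO:PEG200:saline 20:20:60 (v/v/v), 0.2 mg/mL. Plasma protein-precipitated with ACN containing internal standards, then quantified by LC-MS/MS. AUC0-∞ from concentration-time profiles by linear trapezoidal rule, noncompartmental analysis. Mean ± SD of three rats.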

[18] = Half life in Sprague-Dawley rat at 1 mg/kg, iv administered as single bolus dose by LC-MS/MS analysis; type: ADME, organism-based; conditions: in vivo
[19] = Volume of distribution in Sprague-Dawley rat at 1 mg/kg, iv administered as single bolus dose by LC-MS/MS analysis; type: ADME, organism-based; conditions: in vivo
Procedure, shortened: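 SD rats, 3 per group. Single IV bolus at 1 mg/kg in DMSO:PEG200:saline 20:20:60 (0.2 mg/mL), or oral gavage at 10 mg/kg as suspension in 0.5% CMC-Na/0.2% Tween 80 (1 mg/mL). Plasma protein-precipitated with acetonitrile containing internal standards, then quantified by LC-MS/MS. Parameters derived by noncompartmental analysis. Mean ± SD.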

Activated CDC42 kinase 1 = Activated CDC42 kinase 1 (Homo sapiens, UniProt Q07912); experiment: Inhibition of human ACK1 using [EAIYAAPFAKKK] as substrate in presence of [gamma33P]ATP by hotspot assay
Mus musculus [20] = experiment: as §5, with “120” for “60”; type: functional; conditions: C57, topical; procedure, shortened: as §6

Sequence of Mitogen-activated protein kinase kinase kinase 14 (Mus musculus) (Q9WUL6 whole entry): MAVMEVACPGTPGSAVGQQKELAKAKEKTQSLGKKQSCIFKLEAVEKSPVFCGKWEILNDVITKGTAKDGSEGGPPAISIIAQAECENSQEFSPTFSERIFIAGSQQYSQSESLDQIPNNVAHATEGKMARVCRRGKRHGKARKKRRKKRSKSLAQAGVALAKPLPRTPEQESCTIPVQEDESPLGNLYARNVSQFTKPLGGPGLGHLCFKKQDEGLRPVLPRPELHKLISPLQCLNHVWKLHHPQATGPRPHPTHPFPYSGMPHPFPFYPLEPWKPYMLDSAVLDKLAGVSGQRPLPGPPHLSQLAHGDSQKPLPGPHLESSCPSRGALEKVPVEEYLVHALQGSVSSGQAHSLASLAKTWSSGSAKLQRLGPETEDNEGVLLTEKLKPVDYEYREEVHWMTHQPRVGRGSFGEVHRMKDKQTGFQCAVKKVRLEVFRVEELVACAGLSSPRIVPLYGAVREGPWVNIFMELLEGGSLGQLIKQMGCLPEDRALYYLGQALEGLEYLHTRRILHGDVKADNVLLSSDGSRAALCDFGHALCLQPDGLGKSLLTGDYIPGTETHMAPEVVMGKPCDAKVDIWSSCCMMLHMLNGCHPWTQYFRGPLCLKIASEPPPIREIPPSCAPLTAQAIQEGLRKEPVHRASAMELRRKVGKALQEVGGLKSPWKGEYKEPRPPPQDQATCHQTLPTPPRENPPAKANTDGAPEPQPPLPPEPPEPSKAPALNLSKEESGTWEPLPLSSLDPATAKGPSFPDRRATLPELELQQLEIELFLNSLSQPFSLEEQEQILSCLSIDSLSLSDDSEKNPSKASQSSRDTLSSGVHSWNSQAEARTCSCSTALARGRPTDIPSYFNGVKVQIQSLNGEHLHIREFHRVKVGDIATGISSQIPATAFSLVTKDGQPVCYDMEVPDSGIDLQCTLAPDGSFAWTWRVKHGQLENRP
Sequence of Activated CDC42 kinase 1 (Q07912 whole entry): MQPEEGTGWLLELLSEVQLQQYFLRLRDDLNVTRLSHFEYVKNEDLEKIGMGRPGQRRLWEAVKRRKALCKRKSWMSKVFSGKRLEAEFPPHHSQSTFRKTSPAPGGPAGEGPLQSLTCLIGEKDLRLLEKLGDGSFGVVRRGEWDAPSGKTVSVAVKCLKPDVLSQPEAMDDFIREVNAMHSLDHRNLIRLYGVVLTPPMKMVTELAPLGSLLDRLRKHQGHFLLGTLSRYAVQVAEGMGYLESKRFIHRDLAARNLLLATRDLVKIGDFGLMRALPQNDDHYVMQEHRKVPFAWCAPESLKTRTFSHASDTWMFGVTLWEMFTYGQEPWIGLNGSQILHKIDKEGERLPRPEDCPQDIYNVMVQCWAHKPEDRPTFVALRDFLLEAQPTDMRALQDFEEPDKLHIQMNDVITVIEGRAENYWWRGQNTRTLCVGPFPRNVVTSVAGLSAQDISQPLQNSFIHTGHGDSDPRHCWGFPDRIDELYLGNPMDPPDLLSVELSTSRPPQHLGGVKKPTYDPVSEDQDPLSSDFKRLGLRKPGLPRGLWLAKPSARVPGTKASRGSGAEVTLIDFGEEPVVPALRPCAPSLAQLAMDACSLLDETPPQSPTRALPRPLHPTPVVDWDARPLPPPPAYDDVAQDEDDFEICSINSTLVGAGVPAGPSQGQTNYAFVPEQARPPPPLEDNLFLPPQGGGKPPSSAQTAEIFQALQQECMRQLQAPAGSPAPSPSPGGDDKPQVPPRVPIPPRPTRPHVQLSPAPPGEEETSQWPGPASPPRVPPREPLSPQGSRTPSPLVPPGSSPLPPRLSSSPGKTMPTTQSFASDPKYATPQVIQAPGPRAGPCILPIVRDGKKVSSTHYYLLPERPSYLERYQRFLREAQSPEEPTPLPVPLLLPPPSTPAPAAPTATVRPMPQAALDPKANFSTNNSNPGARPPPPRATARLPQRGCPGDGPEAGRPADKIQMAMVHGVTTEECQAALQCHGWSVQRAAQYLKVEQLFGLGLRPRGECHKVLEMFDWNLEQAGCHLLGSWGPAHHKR
Sequence of Mitogen-activated protein kinase kinase kinase 14 (Q99558 whole entry): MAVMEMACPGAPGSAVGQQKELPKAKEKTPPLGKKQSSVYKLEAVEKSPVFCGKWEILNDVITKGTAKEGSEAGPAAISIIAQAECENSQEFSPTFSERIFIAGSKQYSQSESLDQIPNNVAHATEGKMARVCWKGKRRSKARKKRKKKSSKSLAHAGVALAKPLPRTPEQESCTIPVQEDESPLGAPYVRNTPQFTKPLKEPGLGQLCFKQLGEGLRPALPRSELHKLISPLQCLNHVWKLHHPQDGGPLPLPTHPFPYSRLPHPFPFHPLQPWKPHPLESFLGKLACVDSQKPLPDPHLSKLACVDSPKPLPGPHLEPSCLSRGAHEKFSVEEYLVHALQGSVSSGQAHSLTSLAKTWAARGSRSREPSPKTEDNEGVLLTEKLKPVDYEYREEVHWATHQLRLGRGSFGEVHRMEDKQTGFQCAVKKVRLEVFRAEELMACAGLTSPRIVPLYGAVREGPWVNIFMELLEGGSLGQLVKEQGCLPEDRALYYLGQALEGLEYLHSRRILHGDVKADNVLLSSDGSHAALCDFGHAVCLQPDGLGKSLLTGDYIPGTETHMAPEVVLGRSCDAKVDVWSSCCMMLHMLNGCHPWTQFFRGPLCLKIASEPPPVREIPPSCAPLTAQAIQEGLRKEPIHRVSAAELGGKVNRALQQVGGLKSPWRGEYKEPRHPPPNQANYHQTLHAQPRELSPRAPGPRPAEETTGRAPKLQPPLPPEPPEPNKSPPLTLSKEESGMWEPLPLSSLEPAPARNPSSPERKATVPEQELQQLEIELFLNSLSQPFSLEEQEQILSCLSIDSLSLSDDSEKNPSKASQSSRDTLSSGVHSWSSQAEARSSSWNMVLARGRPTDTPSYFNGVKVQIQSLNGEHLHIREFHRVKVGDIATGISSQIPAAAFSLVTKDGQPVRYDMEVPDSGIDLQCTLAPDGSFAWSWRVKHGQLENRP

microsomal CLint [1]: 32.4 µL/min/mg
half-life [3]: 30.8 min
pIC50 [4]: 8.01
half-life [6]: 32.4 min
CLH [7]: 30.6 mL/min/kg
CLH [8]: 62.4 mL/min/kg
half-life [10]: 18 min
inhibition [11]: Active
inhibition [14]: Active
AUC(0-inf) [17]: 419 ng·h/mL
half-life [18]: 56.6 min
Vd [19]: 2.73 L/kg
pIC50 (Activated CDC42 kinase 1): 6.72
Structure (SMILES): CC(O)(C#Cc1ccc(N2CCOCC2)c(Nc2ncnc3[nH]ccc23)c1)c1nccs1 (racemic)
Activity (T-cell [2]): Non-Toxic
inhibition (Mus musculus [5]): Dose-dependent effect
Activity (Mus musculus [9]): Active
Activity (J774): Active
inhibition in vivo at 60 mg/kg (Mus musculus [12]): 55%
inhibition at 0.4 µM (T-cell [13]): 36%
inhibition (Mus musculus [15]): Active
Activity (Mus musculus [16]): Active
inhibition in vivo at 120 mg/kg (Mus musculus [20]): 83%
